Tests used:
Stomach = test: Biodistribution in CD1 mouse stomach assessed per gram of wet tissue at 400 to 600 kBq, iv after 60 mins post-injection by gamma counting; assay type: ADME, organism-based; conditions: in vivo, 1 h
Summary of the method: (§1)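 Female CD-1 mice (~8-12 weeks, 20-28 g), habituated ≥48 h and fasted 24 h with water available. The [18F] tracer (>150 GBq/μmol at end of synthesis) was given in 200 μL saline into the tail vein of conscious animals. At each time point, n=4-5, mice were anaesthetised, blood and urine sampled, then killed by cervical dislocation. Organs were weighed and γ-counted, and values calculated as % ID/g wet tissue.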

Intestine [1] = test: Biodistribution in CD1 mouse intestine assessed per gram of wet tissue at 400 to 600 kBq, iv after 60 mins post-injection by gamma counting; assay type: ADME, organism-based; conditions: in vivo, 1 h
Summary of the method: (§2)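 Female CD-1 mice (~8-12 weeks, 20-28 g) were fasted 24 h with free water. Conscious mice got 400-600 kBq [¹⁸F] tracer in saline by tail vein. At 5, 30, 60 or 120 min (n=4-5 per time) they were anesthetized, blood and urine sampled, then killed by cervical dislocation. Organs were weighed and γ-counted, giving % ID/g wet tissue.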

Kidney = test: Biodistribution in CD1 mouse kidney assessed per gram of wet tissue at 400 to 600 kBq, iv after 60 mins post-injection by gamma counting; assay type: ADME, organism-based; conditions: in vivo, 1 h; summary of the method: as §2
[2] = Biodistribution in CD1 mouse urine assessed as per gram of wet bladder at 400 to 600 kBq, iv after 60 mins post-injection by gamma counting; assay type: ADME, organism-based; conditions: in vivo, 1 h; summary of the method: as §1
Spleen [3] = test: Biodistribution in CD1 mouse spleen assessed per gram of wet tissue at 400 to 600 kBq, iv after 60 mins post-injection by gamma counting; assay type: ADME, organism-based; conditions: in vivo, 1 h; summary of the method: as §1
[4] = Biodistribution in CD1 mouse adrenal gland assessed per gram of wet tissue at 400 to 600 kBq, iv after 60 mins post-injection by gamma counting; assay type: ADME, organism-based; conditions: in vivo, 1 h; summary of the method: as §2
Muscle tissue [5] = test: Biodistribution in CD1 mouse muscle assessed per gram of wet tissue at 400 to 600 kBq, iv after 60 mins post-injection by gamma counting; assay type: ADME, organism-based; conditions: in vivo, 1 h; summary of the method: as §1
Blood = test: Biodistribution in CD1 mouse blood assessed per gram of wet tissue at 400 to 600 kBq, iv after 120 minspost-injection by gamma counting; assay type: ADME, organism-based; conditions: in vivo, 2 h; summary of the method: as §2
Cerebellum [6] = test: Biodistribution in CD1 mouse cerebellum assessed per gram of wet tissue at 400 to 600 kBq, iv after 120 mins post-injection by gamma counting; assay type: ADME, organism-based; conditions: in vivo, 2 h; summary of the method: as §2
Heart [7] = test: Biodistribution in CD1 mouse heart assessed per gram of wet tissue at 400 to 600 kBq, iv after 120 mins post-injection by gamma counting; assay type: ADME, organism-based; conditions: in vivo, 2 h; summary of the method: as §2
Liver [8] = test: Biodistribution in CD1 mouse liver assessed per gram of wet tissue at 400 to 600 kBq, iv after 120 mins post-injection by gamma counting; assay type: ADME, organism-based; conditions: in vivo, 2 h; summary of the method: as §2
[9] = Biodistribution in CD1 mouse urine assessed as per gram of wet bladder at 400 to 600 kBq, iv after 120 mins post-injection by gamma counting; assay type: ADME, organism-based; conditions: in vivo, 2 h; summary of the method: as §1
Muscle tissue [10] = test: Biodistribution in CD1 mouse muscle assessed per gram of wet tissue at 400 to 600 kBq, iv after 120 mins post-injection by gamma counting; assay type: ADME, organism-based; conditions: in vivo, 2 h; summary of the method: as §1
Liver [11] = test: Biodistribution in CD1 mouse liver assessed increase in drug uptake at 400 to 600 kBq, iv after 60 mins post-injection by gamma counting in presence of 1 mg/kg, ip sigma 1/sigma 2 receptor antagonist haloperidol treated before compound addition; assay type: organism-based; set-up: dose 1 mg/kg, route intravenous; conditions: in vivo, 1 h
Summary of the method: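 Blocking arm in fasted female CD-1 mice (n=5). […] Animals were killed at 60 min post-injection, and organs were weighed and γ-counted as % ID/g wet tissue. Percent change was taken against the 60 min control group, with two-tailed unpaired Student's t test.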

[12] = Chemical stability in solution of 0.9% NaCl, phosphate buffer saline and Tris-HCl up to 120 mins; assay type: physicochemical; conditions: 2 h
Cerebellum [13] = test: Biodistribution in CD1 mouse cerebellum assessed per gram of wet tissue at 400 to 600 kBq, iv after 5 mins post-injection by gamma counting; assay type: ADME, organism-based; conditions: in vivo; summary of the method: as §2
Brain = test: Biodistribution in CD1 mouse brain assessed per gram of wet tissue at 400 to 600 kBq, iv after 5 mins post-injection by gamma counting; assay type: ADME, organism-based; conditions: in vivo; summary of the method: as §2
Heart [14] = test: Biodistribution in CD1 mouse heart assessed per gram of wet tissue at 400 to 600 kBq, iv after 5 mins post-injection by gamma counting; assay type: ADME, organism-based; conditions: in vivo; summary of the method: as §2
Intestine [15] = test: Biodistribution in CD1 mouse intestine assessed per gram of wet tissue at 400 to 600 kBq, iv after 5 mins post-injection by gamma counting; assay type: ADME, organism-based; conditions: in vivo; summary of the method: as §2
[16] = Biodistribution in CD1 mouse urine assessed as per gram of wet bladder at 400 to 600 kBq, iv after 5 mins post-injection by gamma counting; assay type: ADME, organism-based; conditions: in vivo; summary of the method: as §1
[17] = Biodistribution in CD1 mouse thymus assessed per gram of wet tissue at 400 to 600 kBq, iv after 5 mins post-injection by gamma counting; assay type: ADME, organism-based; conditions: in vivo; summary of the method: as §1
Mus musculus = test: Plasma concentration in CD1 mouse assessed per gram of wet tissue at 400 to 600 kBq, iv after 30 mins post-injection by gamma counting; assay type: ADME, organism-based; conditions: in vivo, 0.5 h
Summary of the method: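 Female CD-1 mice (~8-12 weeks, 20-28 g), fasted 24 h with free access to water. 400-600 kBq [18F] tracer in 200 μL saline given by tail vein to conscious mice. At 5, 30, 60 or 120 min pi (n=4-5 per time) mice anaesthetised, blood taken, then euthanised. Samples weighed, γ-counted, %ID/g wet tissue calculated.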

Cerebellum [18] = test: Biodistribution in CD1 mouse cerebellum assessed per gram of wet tissue at 400 to 600 kBq, iv after 30 mins post-injection by gamma counting; assay type: ADME, organism-based; conditions: in vivo, 0.5 h; summary of the method: as §2
Lung = test: Biodistribution in CD1 mouse lung assessed per gram of wet tissue at 400 to 600 kBq, iv after 30 mins post-injection by gamma counting; assay type: ADME, organism-based; conditions: in vivo, 0.5 h; summary of the method: as §1
Liver [19] = test: Biodistribution in CD1 mouse liver assessed per gram of wet tissue at 400 to 600 kBq, iv after 30 mins post-injection by gamma counting; assay type: ADME, organism-based; conditions: in vivo, 0.5 h; summary of the method: as §1
Spleen [20] = test: Biodistribution in CD1 mouse spleen assessed per gram of wet tissue at 400 to 600 kBq, iv after 30 mins post-injection by gamma counting; assay type: ADME, organism-based; conditions: in vivo, 0.5 h; summary of the method: as §1
[21] = Biodistribution in CD1 mouse adrenal gland assessed per gram of wet tissue at 400 to 600 kBq, iv after 30 mins post-injection by gamma counting; assay type: ADME, organism-based; conditions: in vivo, 0.5 h; summary of the method: as §2
Femur = test: Biodistribution in CD1 mouse femur assessed per gram of wet tissue at 400 to 600 kBq, iv after 30 mins post-injection by gamma counting; assay type: ADME, organism-based; conditions: in vivo, 0.5 h; summary of the method: as §2
Liver [22] = test: Metabolic stability in CD1 mouse liver homogenate assessed as formation of 3-(3-Fluoropropyl)-3H-spiro[[2]benzofuran-1,4'-piperidine], 4-((3-(3-fluoropropyl)-3H-spiro[isobenzofuran-1,4'-piperidine]-1'-yl)methyl)phenol and 1-(1'-benzyl-3H-spiro[isobenzofuran-1,4'-piperidine]-3-yl)-3-fluoropropan-2-ol at 200 to 300 MBq, iv after 45 mins postinjection by radio-HPLC and radio-TLC; assay type: ADME, organism-based; conditions: in vivo, 0.75 h
Summary of the method: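 Mice received 200-300 MBq [18F] tracer in 200 μL 0.9% saline via the tail vein, and samples were taken at 45 and 60 min (n=2 per time). Plasma was obtained by centrifugation (2000g, 4 °C, 10 min); brain and liver were homogenised in ice-cold 50 mM TRIS-HCl pH 7.4. Samples were precipitated with ice-cold MeCN and centrifuged (4000g, 4 °C, 15 min), and supernatants were analysed by gradient radio-HPLC and radio-TLC, with HPLC fractions γ-counted.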

Question: For `[18F]CCCC1OC2(CCN(Cc3ccccc3)CC2)c2ccccc21` (centres undefined), which Drug uptake (Stomach) is on record?
Answer: The Drug uptake was 3.17 %ID.

Question: And the Drug uptake (Intestine [1])?
Answer: The Drug uptake was 6.59 %ID.

Question: What about the Drug uptake (Kidney) of the same compound?
Answer: Its Drug uptake is 5.14 %ID.

Question: And the Drug uptake [2]?
Answer: The Drug uptake was 7.84 %ID.

Question: What about the Drug uptake (Spleen [3]) of the same compound?
Answer: Its Drug uptake is 5.56 %ID.

Question: What about the Drug uptake [4] of the same compound?
Answer: Its Drug uptake is 7.78 %ID.

Question: And the Drug uptake (Muscle tissue [5])?
Answer: The Drug uptake was 0.97 %ID.

Question: What about the Drug uptake (Blood) of the same compound?
Answer: Its Drug uptake is 0.48 %ID.

Question: What about the Drug uptake (Cerebellum [6]) of the same compound?
Answer: Its Drug uptake is 2.41 %ID.

Question: And the Drug uptake (Heart [7])?
Answer: Its Drug uptake is 1.52 %ID.

Question: And the Drug uptake (Liver [8])?
Answer: Its Drug uptake is 2.93 %ID.

Question: What about the Drug uptake [9] of the same compound?
Answer: Its Drug uptake is 49.2 %ID.

Question: What about the Drug uptake (Muscle tissue [10]) of the same compound?
Answer: Its Drug uptake is 0.97 %ID.

Question: And the Drug uptake (Liver [11])?
Answer: Its Drug uptake is 3.89 %ID.

Question: And the Stability [12]?
Answer: The Stability was “Stable”.

Question: And the Drug uptake (Cerebellum [13])?
Answer: Its Drug uptake is 4.62 %ID.

Question: What about the Drug uptake (Brain) of the same compound?
Answer: The Drug uptake was 3.66 %ID.

Question: And the Drug uptake (Heart [14])?
Answer: The Drug uptake was 6.52 %ID.

Question: What about the Drug uptake (Intestine [15]) of the same compound?
Answer: Its Drug uptake is 4.35 %ID.

Question: What about the Drug uptake [16] of the same compound?
Answer: Its Drug uptake is 2.89 %ID.

Question: And the Drug uptake [17]?
Answer: Its Drug uptake is 3.98 %ID.

Question: What about the Drug uptake (Mus musculus) of the same compound?
Answer: The Drug uptake was 0.96 %ID.

Question: And the Drug uptake (Cerebellum [18])?
Answer: Its Drug uptake is 3.71 %ID.

Question: And the Drug uptake (Lung)?
Answer: Its Drug uptake is 7.01 %ID.

Question: What about the Drug uptake (Liver [19]) of the same compound?
Answer: Its Drug uptake is 4.28 %ID.

Question: What about the Drug uptake (Spleen [20]) of the same compound?
Answer: Its Drug uptake is 5.86 %ID.

Question: What about the Drug uptake [21] of the same compound?
Answer: The Drug uptake was 7.63 %ID.

Question: What about the Drug uptake (Femur) of the same compound?
Answer: The Drug uptake was 3.79 %ID.

Question: What about the Activity (Liver [22]) of the same compound?
Answer: The Activity was 45%.

Reference: ChEMBL document CHEMBL1154191, “Evaluation of spirocyclic 3-(3-fluoropropyl)-2-benzofurans as sigma1 receptor ligands for neuroimaging with positron emission tomography” (J Med Chem, 2009)
